ChEMBL document CHEMBL2380298, “Synthesis and antimicrobial activity of novel amphiphilic aromatic amino alcohols” (2013)

How the values were obtained:
Assay type in all cases: functional
Staphylococcus aureus [1] = experiment: Bactericidal activity against methicillin-resistant Staphylococcus aureus clinical isolate 257 after 24 hrs; details: isolate 257, 24 h
Summary of the method: (§1)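 Bactericidal concentration: 0.1 ml from wells at the MIC dilution and the dilutions on either side was streaked onto tryptic soy agar and incubated 24 h. It was taken as the lowest drug concentration giving no growth (100% killing).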

Nakaseomyces glabratus = experiment: Antimicrobial activity against Candida glabrata ATCC 18804 by broth dilution method
Staphylococcus aureus [2] = experiment: Antimicrobial activity against methicillin-resistant Staphylococcus aureus clinical isolate 227 by broth dilution method
Staphylococcus aureus [3] = experiment: Bactericidal activity against methicillin-resistant Staphylococcus aureus clinical isolate 238 after 24 hrs; details: isolate 238, 24 h; summary of the method: as §1
Staphylococcus aureus [4] = experiment: Bactericidal activity against methicillin-resistant Staphylococcus aureus clinical isolate 260 after 24 hrs; details: isolate 260, 24 h; summary of the method: as §1
Escherichia coli [5] = experiment: Bactericidal activity against Escherichia coli ATCC 11229 after 24 hrs; details: ATCC 11229, 24 h
Summary of the method: (§2)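 MBC: after MIC determination, 0.1 ml from the MIC well and from two dilutions either side streaked on tryptic soy agar, incubated 24 h; MBC taken as lowest concentration giving no growth (100% kill).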

Staphylococcus aureus [6] = experiment: Bactericidal activity against Staphylococcus aureus ATCC 29213 after 24 hrs; details: ATCC 29213, 24 h; summary of the method: as §1
Staphylococcus aureus [7] = experiment: Antimicrobial activity against methicillin-resistant Staphylococcus aureus clinical isolate 231 by broth dilution method
Staphylococcus aureus [8] = experiment: Bactericidal activity against methicillin-resistant Staphylococcus aureus clinical isolate 232 after 24 hrs; details: isolate 232, 24 h; summary of the method: as §1
[9] = tested on: Staphylococcus epidermidis; experiment: Bactericidal activity against Staphylococcus epidermidis ATCC 12228 after 24 hrs; details: ATCC 12228, 24 h; summary of the method: as §2
Staphylococcus aureus [10] = experiment: Antimicrobial activity against methicillin-resistant Staphylococcus aureus clinical isolate 195 by broth dilution method
Staphylococcus aureus [11] = experiment: Bactericidal activity against methicillin-resistant Staphylococcus aureus clinical isolate 255 after 24 hrs; details: isolate 255, 24 h; summary of the method: as §1
Staphylococcus aureus [12] = experiment: Bactericidal activity against methicillin-resistant Staphylococcus aureus clinical isolate 231 after 24 hrs; details: isolate 231, 24 h; summary of the method: as §1
Staphylococcus aureus [13] = experiment: Antimicrobial activity against methicillin-resistant Staphylococcus aureus clinical isolate 255 by broth dilution method
Staphylococcus aureus [14] = experiment: Antimicrobial activity against Staphylococcus aureus ATCC 29213 by broth dilution method; details: for MIC: Staphylococcus aureus, ATCC 29213
Staphylococcus aureus [15] = experiment: Antimicrobial activity against methicillin-resistant Staphylococcus aureus clinical isolate 235 by broth dilution method
Staphylococcus aureus [16] = experiment: Antimicrobial activity against methicillin-resistant Staphylococcus aureus clinical isolate 238 by broth dilution method
Staphylococcus aureus [17] = experiment: Antimicrobial activity against methicillin-resistant Staphylococcus aureus clinical isolate 207 by broth dilution method
Staphylococcus aureus [18] = experiment: Antimicrobial activity against methicillin-resistant Staphylococcus aureus clinical isolate 225 by broth dilution method
Candida parapsilosis = experiment: Antimicrobial activity against Candida parapsilosis ATCC 90030 by broth dilution method; details: Lodderomyces parapsilosis
Staphylococcus aureus [19] = experiment: Antimicrobial activity against methicillin-resistant Staphylococcus aureus clinical isolate 176 by broth dilution method
Staphylococcus aureus [20] = experiment: Antimicrobial activity against methicillin-resistant Staphylococcus aureus clinical isolate 205 by broth dilution method
Staphylococcus aureus [21] = experiment: Bactericidal activity against methicillin-resistant Staphylococcus aureus clinical isolate 259 after 24 hrs; details: isolate 259, 24 h; summary of the method: as §1
Pseudomonas aeruginosa = experiment: Antimicrobial activity against Pseudomonas aeruginosa ATCC 27853 by broth dilution method
Staphylococcus aureus [22] = experiment: Antimicrobial activity against methicillin-resistant Staphylococcus aureus clinical isolate 264 by broth dilution method
Staphylococcus aureus [23] = experiment: Antimicrobial activity against methicillin-resistant Staphylococcus aureus clinical isolate 260 by broth dilution method
[24] = tested on: Staphylococcus epidermidis; experiment: Antimicrobial activity against Staphylococcus epidermidis ATCC 12228 by broth dilution method; details: for MIC: Staphylococcus epidermidis, ATCC 12228
Staphylococcus aureus [25] = experiment: Bactericidal activity against methicillin-resistant Staphylococcus aureus clinical isolate 237 after 24 hrs; details: isolate 237, 24 h; summary of the method: as §1
Staphylococcus aureus [26] = experiment: Antimicrobial activity against methicillin-resistant Staphylococcus aureus clinical isolate 215 by broth dilution method
Staphylococcus aureus [27] = experiment: Antimicrobial activity against methicillin-resistant Staphylococcus aureus clinical isolate 236 by broth dilution method
Staphylococcus aureus [28] = experiment: Antimicrobial activity against methicillin-resistant Staphylococcus aureus clinical isolate 218 by broth dilution method
Staphylococcus aureus [29] = experiment: Bactericidal activity against methicillin-resistant Staphylococcus aureus clinical isolate 235 after 24 hrs; details: isolate 235, 24 h; summary of the method: as §1
Staphylococcus aureus [30] = experiment: Bactericidal activity against methicillin-resistant Staphylococcus aureus clinical isolate 264 after 24 hrs; details: isolate 264, 24 h; summary of the method: as §1
Staphylococcus aureus [31] = experiment: Bactericidal activity against methicillin-resistant Staphylococcus aureus clinical isolate 236 after 24 hrs; details: isolate 236, 24 h; summary of the method: as §1
Staphylococcus aureus [32] = experiment: Antimicrobial activity against methicillin-resistant Staphylococcus aureus clinical isolate 212 by broth dilution method
Staphylococcus aureus [33] = experiment: Antimicrobial activity against methicillin-resistant Staphylococcus aureus clinical isolate 237 by broth dilution method
Staphylococcus aureus [34] = experiment: Antimicrobial activity against methicillin-resistant Staphylococcus aureus clinical isolate 232 by broth dilution method
Escherichia coli [35] = experiment: Antimicrobial activity against Escherichia coli ATCC 11229 by broth dilution method; details: for MIC: Escherichia coli, ATCC 11229
Staphylococcus aureus [36] = experiment: Bactericidal activity against methicillin-resistant Staphylococcus aureus clinical isolate 212 after 24 hrs; details: isolate 212, 24 h; summary of the method: as §1
Staphylococcus aureus [37] = experiment: Antimicrobial activity against methicillin-resistant Staphylococcus aureus clinical isolate 259 by broth dilution method
Staphylococcus aureus [38] = experiment: Bactericidal activity against methicillin-resistant Staphylococcus aureus clinical isolate 178 after 24 hrs; details: isolate 178, 24 h; summary of the method: as §1
Staphylococcus aureus [39] = experiment: Antimicrobial activity against methicillin-resistant Staphylococcus aureus clinical isolate 257 by broth dilution method
Candida tropicalis = experiment: Antimicrobial activity against Candida tropicalis ATCC 750 by broth dilution method
Staphylococcus aureus [40] = experiment: Antimicrobial activity against methicillin-resistant Staphylococcus aureus clinical isolate 178 by broth dilution method
Candida albicans = experiment: Antimicrobial activity against Candida albicans ATCC 22019 by broth dilution method
Staphylococcus aureus [41] = experiment: Antimicrobial activity against methicillin-resistant Staphylococcus aureus clinical isolate by broth dilution method; details: for MIC50 / MIC90: Staphylococcus aureus

CCCCCCCCCCOc1ccc(CNC(CO)(CO)CO)cc1.Cl
16 µg/mL: MBC (Staphylococcus aureus [4]) | MIC (Pseudomonas aeruginosa) | MBC (Staphylococcus aureus [25]) | MIC (Staphylococcus aureus [33]) | MIC (Staphylococcus aureus [34])
8 µg/mL: MBC (Staphylococcus aureus [1]) | MBC (Staphylococcus aureus [3]) | MBC (Staphylococcus aureus [6]) | MIC (Staphylococcus aureus [7]) | MBC [9] | MIC (Staphylococcus aureus [10]) | MBC (Staphylococcus aureus [11]) | MBC (Staphylococcus aureus [12]) | MIC (Staphylococcus aureus [14]) | MIC (Staphylococcus aureus [16]) | MIC (Staphylococcus aureus [17]) | MIC (Staphylococcus aureus [18]) | MIC (Candida parapsilosis) | MIC (Staphylococcus aureus [19]) | MIC (Staphylococcus aureus [20]) | MIC (Staphylococcus aureus [23]) | MIC (Staphylococcus aureus [32]) | MIC (Candida tropicalis) | MIC (Staphylococcus aureus [40]) | MIC50 (Staphylococcus aureus [41]) | MIC90 (Staphylococcus aureus [41])
5: -logMIC [24]
32 µg/mL: MBC (Escherichia coli [5]) | MBC (Staphylococcus aureus [8]) | MIC (Escherichia coli [35])
4.7: -logMIC (Staphylococcus aureus [14])
128 µg/mL: MBC (Staphylococcus aureus [36]) | MBC (Staphylococcus aureus [38])
4 µg/mL: MIC (Staphylococcus aureus [2]) | MIC (Staphylococcus aureus [13]) | MIC (Staphylococcus aureus [15]) | MBC (Staphylococcus aureus [21]) | MIC [24] | MIC (Staphylococcus aureus [26]) | MIC (Staphylococcus aureus [27]) | MIC (Staphylococcus aureus [28]) | MBC (Staphylococcus aureus [29]) | MBC (Staphylococcus aureus [31]) | MIC (Staphylococcus aureus [37]) | MIC (Staphylococcus aureus [39]) | MIC (Candida albicans)
2 µg/mL: MIC (Nakaseomyces glabratus) | MIC (Staphylococcus aureus [22]) | MBC (Staphylococcus aureus [30])
4.842: -logMIC (Staphylococcus aureus [41])
4.1: -logMIC (Escherichia coli [35])

CCCCCCCCCCCCCCOc1ccc(CNC(CO)(CO)CO)cc1.Cl
> 1020 µg/mL: MIC (Staphylococcus aureus [2]) | MIC (Staphylococcus aureus [17]) | MIC (Staphylococcus aureus [18]) | MIC (Staphylococcus aureus [26]) | MIC (Staphylococcus aureus [32]) | MIC90 (Staphylococcus aureus [41])
2 µg/mL: MIC (Staphylococcus aureus [7]) | MIC (Staphylococcus aureus [14]) | MBC (Staphylococcus aureus [21]) | MIC (Staphylococcus aureus [23]) | MIC [24] | MIC (Staphylococcus aureus [37]) | MIC (Staphylococcus aureus [39])
5.03: -logMIC (Staphylococcus aureus [41])
64 µg/mL: MBC (Staphylococcus aureus [30])
4 µg/mL: MBC (Staphylococcus aureus [3]) | MBC (Staphylococcus aureus [12]) | MIC (Staphylococcus aureus [15]) | MIC (Staphylococcus aureus [16]) | MBC (Staphylococcus aureus [25]) | MIC (Staphylococcus aureus [33])
5.36: -logMIC [24]
32 µg/mL: MIC (Candida tropicalis)
> 256 µg/mL: MIC (Pseudomonas aeruginosa) | MIC (Escherichia coli [35])
16 µg/mL: MBC (Staphylococcus aureus [6]) | MIC (Staphylococcus aureus [10]) | MBC (Staphylococcus aureus [11]) | MIC (Staphylococcus aureus [19]) | MIC (Staphylococcus aureus [20]) | MIC (Staphylococcus aureus [22]) | MIC (Candida albicans)
8 µg/mL: MBC (Staphylococcus aureus [1]) | MIC (Nakaseomyces glabratus) | MBC (Staphylococcus aureus [4]) | MBC (Staphylococcus aureus [8]) | MIC (Staphylococcus aureus [13]) | MIC (Candida parapsilosis) | MIC (Staphylococcus aureus [27]) | MIC (Staphylococcus aureus [28]) | MBC (Staphylococcus aureus [29]) | MBC (Staphylococcus aureus [31]) | MIC (Staphylococcus aureus [34]) | MIC (Staphylococcus aureus [40]) | MIC50 (Staphylococcus aureus [41])
512 µg/mL: MBC [9]

CCC(C)n1ncn(-c2ccc(N3CCN(c4ccc(OCC5COC(Cn6cncn6)(c6ccc(Cl)cc6Cl)O5)cc4)CC3)cc2)c1=O (stereo not given) [ITRACONAZOLE]
256 µg/mL: MIC (Nakaseomyces glabratus)
> 512 µg/mL: MIC (Candida parapsilosis) | MIC (Candida tropicalis)
